Measurements: PubChem BioAssay AID588621 (Sanford-Burnham Center for Chemical Genomics, 2011)
The whole screen tested about 360,000 compounds, of which about 890 (0.25%) were called active.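 Rule for the calls: active = inhibition at 20 µM, scaled per plate between control wells, above about 37% (limit read from the data); inactive = the rest.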 The list comes from a sample in which actives are over-represented; it also holds similar structures and randomly drawn compounds.

The compounds below were run against Tyrosine-protein phosphatase non-receptor type 5 (Homo sapiens) (UniProt P54829) (assay: inhibition of human PTPN5 enzyme activity – biochemical, fluorescence intensity, uHTS, primary screen (AID 588621;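 note: 0% = DMSO with enzyme and substrate and 100% = substrate only without enzyme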)). Details: recombinant STEP, OMFP fluorogenic substrate, at 20 µM, stronger effect = higher value.
In short: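 medium = Bis-Tris buffer pH 6.0, 2.5 mM DTT, 0.005% Tween 20 | test system = STEP (striatal-enriched tyrosine phosphatase) enzyme, cell-free | measure = normalized % inhibition | compound dosing = 20 µM, 1% DMSO | also added = 25 µM OMFP | schedule = reaction 20 min, ambient temperature | measured by = fluorescence read at 480 nm ex / 540 nm em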

Sequence of Tyrosine-protein phosphatase non-receptor type 5 (Homo sapiens) (P54829 whole entry, looked up): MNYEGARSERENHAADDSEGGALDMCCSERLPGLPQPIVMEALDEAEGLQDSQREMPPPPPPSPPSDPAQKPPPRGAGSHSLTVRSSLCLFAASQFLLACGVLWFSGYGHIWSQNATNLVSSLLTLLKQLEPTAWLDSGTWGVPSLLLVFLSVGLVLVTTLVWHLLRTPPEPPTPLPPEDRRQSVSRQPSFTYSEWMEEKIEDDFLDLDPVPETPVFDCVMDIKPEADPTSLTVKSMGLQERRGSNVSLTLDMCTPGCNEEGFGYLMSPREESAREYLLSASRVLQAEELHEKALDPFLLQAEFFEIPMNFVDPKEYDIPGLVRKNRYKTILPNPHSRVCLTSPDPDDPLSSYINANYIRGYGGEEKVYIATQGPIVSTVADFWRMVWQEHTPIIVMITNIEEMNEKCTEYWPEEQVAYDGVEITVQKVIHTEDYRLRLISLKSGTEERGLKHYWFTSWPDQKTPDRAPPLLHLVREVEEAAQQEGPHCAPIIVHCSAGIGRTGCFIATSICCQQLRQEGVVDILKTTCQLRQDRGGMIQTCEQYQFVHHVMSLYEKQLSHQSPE

Compound | inhibition
CSCCC(NC(=O)COc1ccccc1)C(=O)N(C)CC(=O)Nc1ccc(C)cc1 (stereo not given) | -3.9% (inactive)
CC(Oc1ccc(Cl)cc1)c1ccnn1S(C)(=O)=O (stereo not given) | -1.9% (inactive)
CC(C)(C)c1ccc(SCCc2ccncc2)cc1 | 0% (inactive)
S=C(c1ccc(-c2ccccc2)o1)N1CCCCC1 | 10% (inactive)
COc1ccc2[nH]c3nc(SCC(=O)NC4CC4)nnc3c2c1 | -4.6% (inactive)
O=C(CSc1nnc(COc2ccc(Cl)cc2)n1Cc1ccco1)N1CCNC1=O | -4.2% (inactive)
Cc1ccccc1C#CC1=CC(=O)CC(C)(C)C1 | 0.4% (inactive)
Cc1ccc(S(=O)(=O)c2c[nH]c3ccc(C)cc3c2=O)cc1 | -0.1% (inactive)
Cn1ncc(Br)c1C(=O)NC1CCCC1 | -1.6% (inactive)
CC(C)(C)OC(=O)NCCCCCC(=O)N/N=C/c1coc2ccccc2c1=O | -1.9% (inactive)
COc1ccc(CCN2CC(C(=O)NCCN3CCNC3=O)CCC2=O)cc1 (stereo not given) | -4.2% (inactive)
Cc1cc2nc(C)n(CCCNC(=O)Nc3ccccc3)c2cc1C | -3.8% (inactive)
COc1ccc(NC(=O)c2ccco2)cc1NC(=O)c1ccc(C#N)cc1F | -1.6% (inactive)
C/C=C/C(=O)Nc1ccc(N2CCN(c3ccc(C(F)(F)F)cn3)CC2)nc1 | 78.9% (active)
Cc1cc(C(=O)N2CCN(c3ccccn3)CC2)c(C)o1 | 39.4% (active)
CCOC(=O)CCc1c(C)c2ccc(OCc3nn[nH]n3)c(C)c2oc1=O | 2.9% (inactive)
O=C(Nc1ccc(N2CCCC2=O)cc1)c1cncc(Br)c1 | -0.3% (inactive)
O=C(N/N=C/c1ccccc1O)/C(=C/c1ccccc1)CCO | 0.4% (inactive)
Oc1ccccc1C=NC1CCCCC1N=Cc1ccccc1O (stereo not given) | 2.7% (inactive)
COc1ccc(/C=N/Nc2ccccc2C(=O)O)cc1 | 42.5% (active)
Cc1ccc(-c2csc(N3CCN(c4cc5c(cc4Cl)nc(-c4ccncc4)n5CCOCCO)CC3)n2)cc1 | 2.3% (inactive)
CCc1ccc(C(=O)CSc2nnc(C)c(=O)[nH]2)cc1 | -1% (inactive)
CCCS(=O)(=O)N1CCCC(C(=O)NCc2ccco2)C1 (stereo not given) | 53.8% (active)
COc1ccc(-c2c(-c3cc(OC)cc(OC)c3)n(C)c3ccc(-c4ccn[nH]4)cc23)cc1 | -1.9% (inactive)

Compound | inhibition
CCCCc1nccn1CCn1ccnc1CCCC | 1.5% (inactive)
O=S(=O)(Nc1ccccc1Cl)c1cccc2nsnc12 | 52.9% (active)
O=C(NCc1ccccc1)C(c1cccnc1)N(C(=O)c1csnn1)c1ccc(F)cc1 (stereo not given) | 2.3% (inactive)
OCc1n[nH]c(CO)n1 | -3.3% (inactive)
O=C(N/N=C\c1cccc(Br)c1)c1ccccc1-n1cccc1 | -2.3% (inactive)
Cc1cc(C)cc(C(=O)OCC(=O)NCCNC(=O)COC(=O)c2cc(C)cc(C)c2)c1 | 1% (inactive)
CCOC(=O)c1c(-n2cnnn2)sc(C)c1C | 0.1% (inactive)
Cc1c(/C=N\NC(=O)c2cc3ccccc3o2)c2ccccc2n1C | -0.5% (inactive)
CNc1[nH]ncc1[N+](=O)[O-] | -1.1% (inactive)
CC1=C(C(=O)N2CCOCC2)CC(CC(=O)NCCCN(C)C)C(=O)N1Cc1ccc(C(C)(C)C)cc1 (stereo not given) | -2.8% (inactive)
CCOc1ccc(NC(=S)N2CCCCCC2)cc1 | -2.3% (inactive)
Cc1ccc(-n2c(C)nnc2SCC(=O)NC2CC2)cc1 | 0.1% (inactive)
CCN(CC)CCn1cnc2c1c(=O)n(CCOC(=O)c1cc(OC)c(OC)c(OC)c1)c(=O)n2C | -2.8% (inactive)
Cc1ccnc(NS(=O)(=O)c2ccc(NC(=O)c3ccc(S(=O)(=O)N(C)C)cc3)cc2)n1 | 10.2% (inactive)
O=C1OCCC1=COCCCCOC=C1CCOC1=O | 0.1% (inactive)
Cc1ccccc1NC(=O)C(C)OC(=O)CCC(=O)N(CC(C)C)c1c(N)n(CC(C)C)c(=O)[nH]c1=O (stereo not given) | -1.1% (inactive)
COc1ccc(CCNC(=O)Nc2ccc3c(c2)c(=O)n(C)n3C)cc1OC | 1.1% (inactive)
O=C1c2ccccc2C(=O)N1CCC(O)C[N+](=O)[O-] (stereo not given) | 3.3% (inactive)
O=C(CS(=O)(=O)Cc1ccccc1)Nc1cccnc1 | -1.4% (inactive)
CC(C)C1CC2=C(C(=O)OC(C)(C)O2)C(c2ccc(F)cc2)O1 (stereo not given) | 0% (inactive)
Cc1c(CCC(=O)O)c(=O)oc2c(C)c(OCc3ccccc3Cl)ccc12 | 98.9% (active)
CCn1c(/C=N/NC(=O)c2ccc(OC)cc2)nc2ccccc21 | 2.2% (inactive)
CC1CN(C(=O)COC(=O)c2cccc(NS(=O)(=O)c3ccccc3)c2)CC(C)O1 (stereo not given) | 0.4% (inactive)
CCc1c(C)sc(NC(=O)OC)c1C(=O)N1CCOCC1 | 10.1% (inactive)

Compound | inhibition
CC(=NNC(=S)N1CCCCCC1)c1ccccn1 | 54.5% (active)
Cc1ccccc1CC1(CO)CCCN(C(=O)c2cc(-c3ccccc3)no2)C1 (stereo not given) | 120% (active)
CN(C(=O)CSc1nnc(N)s1)c1c(N)n(Cc2ccccc2)c(=O)[nH]c1=O | 2% (inactive)
O=C1C(=O)N(CCN2CCOCC2)C(c2ccccn2)/C1=C(/O)c1ccc(Cl)cc1 (stereo not given) | -3.3% (inactive)
Cc1ccccc1CC1(CO)CCCN(Cc2ccc3c(c2)OCCO3)C1 (stereo not given) | -4% (inactive)
COc1ccc(CCNC(=O)c2ccc(CS(=O)(=O)c3ccc(Br)cc3)o2)cc1OC | -1.6% (inactive)
COc1ccc(C2COC(=O)C2=N)c(NC(=O)c2ccccc2)c1 (stereo not given) | 1.3% (inactive)
CCCn1c(C2CCCN2c2nc(-c3ccc(C)cc3)cs2)nc2cc(Cl)c(N3CCCCC3)cc21 (stereo not given) | 3.4% (inactive)
C=CCc1ccccc1OCC(O)CN1CCN(CCO)CC1 (stereo not given) | -0.9% (inactive)
O=C(c1cc2ccccc2s1)N1CCN(c2ccccn2)CC1 | -0.1% (inactive)
Cc1[nH]c2ccccc2c1C(=O)C(=O)NCc1nnnn1-c1cccc(F)c1 | 0.6% (inactive)
Cc1ccc(C(=O)NCC(=O)OCc2nnc(-c3ccccc3)o2)cc1 | -0.5% (inactive)
Cc1ccc(OCC(=O)Nc2ccc(-c3nc4ncccc4o3)cc2)cc1 | 54.1% (active)
COc1ccc(C2=NOC(Cn3nc(C(=O)NCc4ccc5c(c4)OCO5)cc3-c3ccccc3)C2)cc1 (stereo not given) | 0.9% (inactive)
CC(C)Cc1ccc(C(C)C(=N)N)cc1 (stereo not given) | -2% (inactive)
COc1cccc(COC(=O)C2CCN(S(=O)(=O)c3cccs3)CC2)c1OC | 1.4% (inactive)
COc1ccc(NS(=O)(=O)c2cccc3nsnc23)cc1Cl | -1.2% (inactive)
O=C(COc1ccccc1F)NNC(=O)c1ccc(N2CCCCC2)c([N+](=O)[O-])c1 | 0.7% (inactive)
CC1CCN(C(=O)CN(c2ccc(Oc3ccccc3)cc2)S(C)(=O)=O)CC1 | 2.5% (inactive)
O=C(NN=Cc1ccccc1O)NN=Cc1ccccc1O | 59.1% (active)
COc1ccc2oc(=N)c(C(=O)Nc3ccc(Br)cc3)cc2c1 | -1.8% (inactive)
Cc1ccn2c(-c3csc(Nc4ccc(C(=O)O)cc4)n3)c(C)nc2c1 | 41.9% (active)
Cc1cc(Cl)ccc1NC(=S)N1CCC(C(N)=O)(N2CCCCC2)CC1 | -1.3% (inactive)
COc1cccc(NC(=O)CN(C)C(=O)CSC(=S)N2CCCC2)c1 | -1.5% (inactive)

Compound | inhibition
CCCCNC(=O)c1c[nH]c2ccc(S(=O)(=O)Nc3ccc(OCC)cc3)cc2c1=O | 4.4% (inactive)
CSc1ccc(C#N)cc1NC(=O)c1ccc(Cl)cc1 | -9.6% (inactive)
CCc1ccc(NC(=O)CS(=O)CC(=O)NCCCc2ccccc2)cc1 (stereo not given) | 41.6% (active)
C/C(=N\OC(=O)c1ccccc1)c1c(C)nc2cc(C)ccn12 | -1.4% (inactive)
O=c1ccc2c(-c3ccccc3S(=O)(=O)O)c3ccc(O)c(O)c3oc-2c1O | 96.8% (active)
S=C(NCCCc1ccccc1)Nc1ccc(Br)cc1 | 1.3% (inactive)
CNc1cncc(-c2ccc(NS(C)(=O)=O)cc2)n1 | 4.2% (inactive)
CCC(=O)c1cc2c(cc1NC(=O)c1cccs1)OCCO2 | -2.5% (inactive)
CCc1nc2c(OCCC3CCCCC3)cccn2c1N(C)C(=O)c1ccco1 | 4.5% (inactive)
CCOc1ccc(N(CC(=O)NCC2CCCO2)S(=O)(=O)c2ccc(C)cc2)cc1 (stereo not given) | 0.9% (inactive)
Cc1ccc(C(=O)N(CC(=O)NC2CCCC2)c2ccc(F)cc2)s1 | -0.9% (inactive)
CCNC(=S)N1CCN(c2ncccn2)CC1 | -5.9% (inactive)
CCCS(=O)(=O)N1CCN=C1SCc1cccc(F)c1 | 0.3% (inactive)
CSc1nnc(C2CCCN(CC(=O)Nc3ccccc3N3CCOCC3)C2)n1C(C)C (stereo not given) | 7.7% (inactive)
CCN1CCc2nc(NC(=O)c3cc(F)c(F)cc3Cl)sc2C1 | -1.5% (inactive)
COc1cc(/C=C/C(=O)OCC(=O)N2CCOCC2)ccc1OCC#N | 1.1% (inactive)
C=CCn1c(=S)[nH]c2scc(-c3ccco3)c2c1=O | 13.1% (inactive)
O=C(CSC(=S)N1CCCCC1)c1c(F)cccc1F | 87.8% (active)
O=C(COc1cccc(F)c1)Oc1ccc(C(=O)c2ccccc2)cc1 | 89.8% (active)
Nc1nonc1-n1nnc(C(=O)N/N=C/C2CCCCC2)c1-c1ccccc1 | -0.5% (inactive)
Cc1c(NC(=O)C(=O)N/N=C/c2cccs2)c(=O)n(-c2ccccc2)n1C | 3.9% (inactive)
COc1cc(/C=N/NC(=O)c2cccnc2)ccc1OC(=O)c1cccc(Br)c1 | 1.7% (inactive)
O=C(c1c(F)cccc1Cl)N1CCN(c2ccccn2)CC1 | -1.8% (inactive)
